Source: PubChem (Broad Institute)
FGF22 binding = binders of recombinant human FGF22 by thermal shift. Q9HCT0. SYPRO orange fluorescence; percent of sucrose octasulfate shift, DMSO zero. activity (Tm shift, normalised), % at 9.99 µM. 340,000 tested, 1.5% active;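 active means mean Tm shift, scaled 0 neutral to 100 positive control, at about 1.3% or above, every replicate too, limit read from the data; inconclusive means no clear call, values can overlap the other calls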
Target sequence (Q9HCT0 whole entry, looked up): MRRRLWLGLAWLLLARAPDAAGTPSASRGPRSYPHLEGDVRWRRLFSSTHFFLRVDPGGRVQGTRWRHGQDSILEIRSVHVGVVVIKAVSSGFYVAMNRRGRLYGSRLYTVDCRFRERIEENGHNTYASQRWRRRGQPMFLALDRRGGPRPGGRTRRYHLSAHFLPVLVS
ARNT TACC3 PPI = disruptors of human ARNT/TACC3 interaction; Q9Y6A5; AlphaScreen His-ARNT PAS-B/GST-TACC3 binding, luminescence; TACC3 fragment carries E629A point mutation; inhibition, % at 9.99 µM; 390,000 tested, 0.66% active; AID 623870;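 active means mean inhibition of replicates at least 50% and at least half of replicates each reaching 50%; inconclusive means half or more replicates reach 50% but mean below 50%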;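 further: 0% = complete ARNT plus TACC3 wells and 100% = ARNT alone without TACC3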
Xi reactivation = reactivates the inactive X chromosome in mouse fibroblasts; XiGFP mouse fibroblasts, % GFP-positive cells imaging, 3 d; cells co-treated with 5-aza-dC sensitizer; scaled so ellipticine positive control = 100%; activation, % at 7.58 µM; 360,000 tested, 0.055% active;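 active means mean normalized replicate activation at least 10% and every replicate at or above 10%; inconclusive means only one of the two criteria met; inactive means mean below 10% and not all replicates reach 10%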;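 further: 0% = median of on-plate neutral control wells and 100% = ellipticine 6 µM median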
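System: 68-5-11 XiGFP fibroblast line; Timing: 3 days compound exposure; Compound dosing: one concentration, pinned; Benchmarks: positive control ellipticine, 6 µM final; Buffer or medium: DMEM containing 5-aza-dC.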
DENV2 CPE = inhibitors of DENV2 cytopathic effect; DENV2-infected cells, cytopathic effect rescue, plate reader; CPE inhibition, % at 9.99 µM; 350,000 tested, 1.7% active; in the data active means CPE inhibition above about 20%, passing the limit was not always enough; inconclusive means no clear call, values can overlap the other calls; tested in BHK-21 cells;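 further: 0% = median of neutral control wells and 100% = median of positive control wells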
SIRT5 block = blocks human SIRT5 desuccinylation of peptide; Q9NXA8; Purified SirT5, succinyl-peptide AMC, trypsin-coupled fluorescence; inhibition, % at 15 µM; 330,000 tested, 1.1% active; in the data active means inhibition above about 15%; inconclusive means no clear call, values can overlap the other calls
Target sequence (Q9NXA8 whole entry, looked up): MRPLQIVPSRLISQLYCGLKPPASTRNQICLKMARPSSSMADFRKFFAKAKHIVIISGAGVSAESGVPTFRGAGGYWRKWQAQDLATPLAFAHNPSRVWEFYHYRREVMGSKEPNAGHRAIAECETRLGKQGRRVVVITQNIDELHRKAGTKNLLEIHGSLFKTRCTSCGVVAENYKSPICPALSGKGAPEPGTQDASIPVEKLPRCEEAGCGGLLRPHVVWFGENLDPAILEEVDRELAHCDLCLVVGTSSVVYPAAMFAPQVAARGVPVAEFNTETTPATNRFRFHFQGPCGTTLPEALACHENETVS
FN deposition inh = fibronectin deposition inhibition. inhibition, % at 12.6 µM. AID 743247. AH1F fibroblasts, Alexa488-fibronectin deposition fluorescence, overnight. 350,000 tested, 0.086% active;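 active means mean inhibition across replicates of 30% or more, regardless of how many single replicates reach that level; inconclusive means mean under 30% yet at least half of replicates reach 30%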;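 further: positive control wells lacked labelled fibronectin entirely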
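Assay system: AH1F fibroblasts / Quantity: 10000 cells per well / Medium: DMEM plus 2% serum, read in PBS / Reagent: labelled fibronectin 24 nM / Dosing: single dose, pinned / Times: 1 h cell attachment, overnight exposure to compound and label / Signal: fluorescence, ex 485 nm, em 525 nm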
Active calls of the source: *; ? = inconclusive; nt = no result shown. Rows were chosen to be rich in hits. Some 3.8% of all compounds tested hit in one or more screens of this group.

SMILES | FGF22 binding | ARNT TACC3 PPI | Xi reactivation | DENV2 CPE | SIRT5 block | FN deposition inh
O=C(/C=C/c1cn(CC(O)CN2CCCCC2)c2ccccc12)c1cccs1 (centres undefined) | nt | 17 | 10 | nt | nt | -11
C[C@@H]1CN([C@@H](C)CO)C(=O)c2cc(NC(=O)Nc3ccc(F)cc3)ccc2O[C@@H]1CN(C)S(=O)(=O)c1ccc(Cl)cc1 | 0 | -4 | 0 | -6 | 19* | 12
C[C@@H]1CCCCO[C@@H](CN(C)C(=O)Nc2ccc(F)cc2)[C@H](C)CN([C@H](C)CO)C(=O)c2cc(NC(=O)C3CCCCC3)ccc2O1 | 0 | -1 | 0 | 32* | -2 | nt
C[C@@H]1CN([C@@H](C)CO)C(=O)Cc2cc(NC(=O)c3ccncc3)ccc2O[C@@H]1CN(C)S(=O)(=O)c1ccc(F)cc1 | 0 | -6 | 0 | -1 | 1 | 6
O=C1CN(S(=O)(=O)c2cccc(F)c2)C[C@H]2[C@H](c3ccc(C4=CCCC4)cc3)[C@@H](CO)N12 | 0 | nt | 0 | -3 | nt | -6
CCN1[C@@H]2c3ccc(-c4ccccc4F)c(=O)n3C[C@H]1[C@H](CO)[C@H]2C(=O)NCCOC | 0 | -15 | 0 | 6 | 0 | nt
CC(C)NC(=O)Nc1ccc2c(c1)CC(=O)N([C@H](C)CO)C[C@H](C)[C@H](CN(C)Cc1ccc(Cl)c(Cl)c1)O2 | 0 | 1 | 0 | -2 | 7 | nt
CCN(C(=O)CSc1nc2cc(Cl)ccc2c(=O)n1Cc1ccco1)C1CCS(=O)(=O)C1 (centres undefined) | 44* | 6 | 0 | -1 | 0 | 1
CN(C)CCNc1nc2sc3c(c2c(=O)n1-c1ccc(F)cc1)CCCCC3 | 0 | 7 | 0 | 26* | -2 | -5
CN(C)CCCNC(=O)C[C@@H]1C=C[C@H](NS(=O)(=O)c2ccccc2)[C@@H](CO)O1 | 0 | nt | 0 | -4 | 15* | nt
Cc1ccc(C(=O)NNC(=O)c2cccc(Br)c2)cc1 | 0 | -6 | 0 | 1 | -2 | 0
O=C1NC(=S)/C(=C\c2ccc(-c3ccccc3Cl)o2)S1 | nt | 2 | 0 | nt | nt | -3
C[C@H](CO)N1C[C@H](C)[C@@H](CN(C)S(C)(=O)=O)Oc2ccc(NS(=O)(=O)c3ccc(F)cc3)cc2CC1=O | 0 | nt | -1 | -5 | -1 | -1
COc1ccc(N(CC(=O)Nc2ccc(F)cc2)S(=O)(=O)c2ccccc2[N+](=O)[O-])c(OC)c1 | 43* | 12 | 0 | 5 | -2 | -24
O=C([C@@H]1[C@@H](CO)[C@@H]2Cn3c(cccc3=O)[C@@H]2N1C(=O)CC1CC1)N1CCCCC1 | 0 | -4 | 0 | -2 | 5 | nt
Cc1noc(C)c1COC(=O)C(c1ccccc1)c1ccccc1 | 0 | -7 | 1 | 4 | 16* | -2
COc1ccc(S(=O)(=O)N(C)C[C@H]2OCCCC[C@@H](C)Oc3ccc(NS(=O)(=O)c4ccc(C)cc4)cc3C(=O)N([C@H](C)CO)C[C@@H]2C)cc1 | 0 | -9 | 0 | -2 | 5 | nt
CCCc1cn(CC[C@@H]2CC[C@@H](NC(=O)C3CCC3)[C@@H](CO)O2)nn1 | 0 | -6 | -1 | -3 | 2 | nt
O=S(=O)(c1ccc(N2CCC(c3ccc(Cl)cc3)=N2)cc1)N(CCO)CCO | nt | -60 | nt | nt | -27 | 0
COc1ccccc1-c1nnc(NC(=O)c2ccc(S(=O)(=O)N3CCOCC3)cc2)o1 | 0 | 46* | 0 | 5 | -1 | 0
C[C@H]1CCCCO[C@H](CN(C)C(=O)Nc2ccc3c(c2)OCO3)[C@@H](C)CN([C@@H](C)CO)C(=O)c2cc(NC(=O)Nc3cccc4ccccc34)ccc2O1 | 0 | -13 | 0 | -2 | 8 | 8
OC[C@H]1[C@H](c2ccc(-c3ccccc3F)cc2)[C@H]2CN(Cc3ccncc3)CCCCN21 | 0 | 6 | 0 | 11 | 4 | nt
c1ccc(CN2CCOCC2)nc1 | 0 | 6 | 0 | 5 | nt | nt
CCCC#Cc1ccc2c(c1)O[C@@H](CN(C)S(=O)(=O)c1cccc(F)c1)[C@@H](C)CN([C@@H](C)CO)S2(=O)=O | 0 | -3 | 1 | -4 | -2 | nt
COc1cccc(S(=O)(=O)Nc2ccc3c(c2)OC[C@@H](C)NC[C@H](C)[C@H](OC)CN(C)C3=O)c1 | 0 | -1 | 0 | -5 | -1 | 10
SMILES | FGF22 binding | ARNT TACC3 PPI | Xi reactivation | DENV2 CPE | SIRT5 block | FN deposition inh
Cc1c(Cl)cccc1-c1ccc(CNCc2ccccn2)o1 | 0 | 64* | 0 | -7 | -8 | -11
COc1ccc(S(=O)(=O)N(C)C[C@H]2OCCCC[C@H](C)Oc3ccc(NS(=O)(=O)c4ccc(F)cc4)cc3C(=O)N([C@H](C)CO)C[C@@H]2C)cc1 | 0 | -12 | 0 | -1 | 18* | 1
Cn1nc(C(=O)NC2CCCCC2)c2c1-c1ccccc1SC2 | 0 | 0 | 0 | 4 | 9 | 11
COc1cccc(-c2ccc3c(c2)[C@H]2[C@H](CCN2S(=O)(=O)c2ccccc2OC)[C@H](CO)N3)c1 | -1 | -6 | 0 | -4 | 9 | -1
CCCCCCCC/C=C\CCCCCCCC(=O)NCCc1ccc(O)c(O)c1 | 1 | 5 | 1 | -6 | 32* | 1
NS(=O)(=O)c1ccc(NC(=O)COC(=O)C2CCCCC2)cc1 | 44* | nt | 0 | 3 | 2 | 3
CO[C@H]1CN(C)C(=O)c2ccc(NC(=O)c3cnccn3)cc2OC[C@@H](C)N(CC2CC2)C[C@@H]1C | 0 | nt | 0 | 22* | 10 | nt
C[C@@H]1CN([C@H](C)CO)C(=O)c2cc(NS(C)(=O)=O)ccc2O[C@@H]1CN(C)S(=O)(=O)c1cccs1 | 0 | 1 | -1 | 16 | -4 | -2
NC(=O)C1CCN(C(=O)CN(c2ccc3c(c2)OCCO3)S(=O)(=O)c2ccccc2)CC1 | 0 | -5 | 0 | 2 | -3 | -2
COc1cc(C(CCN2CCCC(C)C2)c2c(OC)cc(OC)c3c2OC(=O)CC3c2ccc(N(C)C)cc2)cc(OC)c1OC (centres undefined) | nt | 35 | nt | nt | nt | nt
CN(C)S(=O)(=O)c1cc(C(=O)NCc2ccccc2)c(Cl)cc1Cl | 43* | -5 | 0 | -2 | -1 | 3
COC(=O)c1ccccc1NC(=O)Nc1cccc(C)n1 | 43* | nt | 0 | 14 | -2 | -4
COc1ccc(NC(=O)Nc2ccc3c(c2)C(=O)N([C@H](C)CO)C[C@H](C)[C@H](CN(C)C(=O)Nc2cccc4ccccc24)OCCCC[C@H](C)O3)cc1 | 0 | -10 | 0 | 1 | 14 | 9
O=C1N2CCCCC1(c1ccccc1)CCCC2 | 0 | nt | 0 | 40* | -4 | -10
COc1ccc(S(=O)(=O)Nc2ccc3c(c2)CC(=O)N([C@H](C)CO)C[C@H](C)[C@H](CN(C)Cc2ccncc2)O3)cc1 | 0 | -20 | 0 | -5 | 0 | 0
Cc1ccc(S(=O)(=O)Nc2ccc3c(c2)C(=O)N([C@@H](C)CO)C[C@H](C)[C@@H](CN(C)S(C)(=O)=O)OCCCC[C@@H](C)O3)cc1 | 0 | 0 | 0 | 26* | 1 | -7
CO[C@@H]1CN(C)C(=O)c2cc(NS(=O)(=O)c3ccccc3C)ccc2OC[C@H](C)NC[C@H]1C | 0 | 0 | 1 | -4 | -2 | -2
Cc1ccc(S(=O)(=O)N(C)C[C@@H]2OCCCC[C@H](C)Oc3ccc(NS(=O)(=O)c4ccccc4)cc3C(=O)N([C@H](C)CO)C[C@@H]2C)cc1 | 0 | 11 | 0 | -3 | 21* | -8
O=C(C[C@@H]1CC[C@@H]2[C@H](COC[C@@H](O)CN2S(=O)(=O)c2ccc(Cl)cc2)O1)NCCN1CCCC1 | -1 | -13 | 0 | 27* | 2 | -6
CO[C@@H]1CN(C)C(=O)c2cc(NC(=O)c3ccc4c(c3)OCO4)ccc2OC[C@H](C)N(CC2CC2)C[C@H]1C | 0 | 4 | 0 | 17 | 9 | nt
